{"source": "the RNAGym collection of RNA variant scans (doi:10.1038/nmeth.2970)", "parents": {"B1": {"name": "NELF-E aptamer (parent)", "chain": "CCCAACGACUGCCGAGCGAGAUUACGCUUGAGCGCCCCACUGAGGAUGCCCACGGGCGAUUGGGGCACGG"}}}
{"variants_of": "B1", "assay": "HiTS-RAP", "conditions": "with NELF-E (Drosophila)", "how_it_was_run": "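Aptamer DNA templates bearing a T7 promoter and a ter site were sequenced on an Illumina GAIIx flowcell. T7 RNA polymerase then transcribed them in situ, and GST-Tus halted transcription over 30 minutes at 37°C. After a 30-minute room-temperature equilibration with NELF-E-mOrange at 0.064 to 1000 nM in HEPES binding buffer, clusters were imaged, using only the first binding curve. Intensities normalised to sequencing intensity were averaged per sequence and fitted with weighted Hill fits to give Kd, retaining only fits whose variance stayed under 1,000,000.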", "units": {"Kd": "nM"}}
{"variant": "CCCAGCGACUGCAGAGCGAGAUUACGCUUGAGCGCCCCACUGAGGAUGCCCACGGGCGAUUGGGGCACGG", "note": "[A5G C13A]", "Kd": 5.36}
{"variant": "CCCAACGACUGCCUAGCGAGAUUACGCUUGAGCGCCCCACUGAGGAUGCCCACGGGCGAUUGGAGCACGG", "note": "[G14U G64A]", "Kd": 6.6}
{"variant": "CCCAACGACUGCCGAGCGAGAUUACGCUGGAGCGCCCCACUGAGGAUGCCCACUGGCGAUUGGGGCACGG", "note": "[U29G G54U]", "Kd": 6.72}
{"variant": "CCCAACGACUUCCGAGCGAGAUUACGCUUGAGCGCCCCACUGAGGAUGCUCACGGGCGAUUGGGGCACGG", "note": "[G11U C50U]", "Kd": 17.7}
{"variant": "CCCAACGACUGCCGAGCGAUAUUACGCUUGAGCGCCCCACUGAGGAUGCCCACGGGCGAUUGGGUCACGG", "note": "[G20U G65U]", "Kd": 7.46}
{"variant": "CCCAACGCCUGCCGAGCGAGAUGACGCUUGAGCGCCCCACUGAGGAUGCCCACGGGCGAUUGGGGCACGG", "note": "[A8C U23G]", "Kd": 7.61}
{"variant": "CCCAACGACUGCCUAGCGAGAUUACGCUUGAGCGCCCCACUGAGGAUGCCCACGGACGAUUGGGGCACGG", "note": "[G14U G56A]", "Kd": 9.7}
{"variant": "CCCAACGACGGCCGAGCGAGAUUACGCUUGAGCGCCCCAGUGAGGAUGCCCACGGGCGAUUGGGGCACGG", "note": "[U10G C40G]", "Kd": 5.38}
{"variant": "CCCAACGACUGCCGAGCGAGAUGACGCUUGAGCGCCCCACUGAGGAUGCCCACUGGCGAUUGGGGCACGG", "note": "[U23G G54U]", "Kd": 11.1}
{"variant": "CCCAACGACUGCCGAGCAAGAUUACGCUGGAGCGCCCCACUGAGGAUGCCCACGGGCGAUUGGGGCACGG", "note": "[G18A U29G]", "Kd": 5.68}
{"variant": "CCCAACUACUGCCGAGCGAGAUUACGCUAGAGCGCCCCACUGAGGAUGCCCACGGGCGAUUGGGGCACGG", "note": "[G7U U29A]", "Kd": 5.71}
{"variant": "CCCAACGACUGCCGUGCGAGAUGACGCUUGAGCGCCCCACUGAGGAUGCCCACGGGCGAUUGGGGCACGG", "note": "[A15U U23G]", "Kd": 5.84}
{"variant": "CCCAACGACUGCCGAGCGAGAGUGCGCUUGAGCGCCCCACUGAGGAUGCCCACGGGCGAUUGGGGCACGG", "note": "[U22G A24G]", "Kd": 5.62}
{"variant": "CCCAACGACUGCCGAGCGAGAUUACGCUGGAGUGCCCCACUGAGGAUGCCCACGGGCGAUUGGGGCACGG", "note": "[U29G C33U]", "Kd": 6.03}
{"variant": "CCCAACGACUGCCGAGCGAGAUUACGCUUUGGCGCCCCACUGAGGAUGCCCACGGGCGAUUGGGGCACGG", "note": "[G30U A31G]", "Kd": 6.4}
{"variant": "CCCAACGACUGGCGAGCGAGAUUACGCUUGAGCGCCCCUCUGAGGAUGCCCACGGGCGAUUGGGGCACGG", "note": "[C12G A39U]", "Kd": 25}
{"variant": "CCCAACGACUGGCGAGCGAGAUUACGCUUGAGCGCCCCACUGAGGGUGCCCACGGGCGAUUGGGGCACGG", "note": "[C12G A46G]", "Kd": 44.8}
{"variant": "CCCAACGACUGCGGAGCAAGAUUACGCUUGAGCGCCCCACUGAGGAUGCCCACGGGCGAUUGGGGCACGG", "note": "[C13G G18A]", "Kd": 5.31}
{"variant": "CCCAACGACGGCCGAGCGAGAUUACGCUUGAGCGUCCCACUGAGGAUGCCCACGGGCGAUUGGGGCACGG", "note": "[U10G C35U]", "Kd": 16.3}
{"variant": "CCCAACGACUGCCGAGCGGGAUUAUGCUUGAGCGCCCCACUGAGGAUGCCCACGGGCGAUUGGGGCACGG", "note": "[A19G C25U]", "Kd": 6.25}
{"variant": "CCCAACGUCUGGCGAGCGAGAUUACGCUUGAGCGCCCCACUGAGGAUGCCCACGGGCGAUUGGGGCACGG", "note": "[A8U C12G]", "Kd": 6.15}
{"variant": "CCCAACGACUGCCGAGCGAGAUUACGCUUGAGCGCCCCACGGAGGGUGCCCACGGGCGAUUGGGGCACGG", "note": "[U41G A46G]", "Kd": 26.2}
{"variant": "CCCAACGACUGCCGGGCGAGAUUACGCUUGAGCGCCCCACUGAGGAUGCCCACGGGCGAUUGGGGCACGG", "note": "[A15G]", "Kd": 4.77}
{"variant": "CCCAACGACUGCCGAGCGGGAUUACGCUUGAGCGCCCCACUGAGGAUGCCCACGGGCGAUUGGAGCACGG", "note": "[A19G G64A]", "Kd": 6.54}
{"variant": "CCCAAGGACUGCCGAGCGAGAUUACGCUUGAGCGCCCCACUGAGGAUGCCCACGGGCGAUUGGGUCACGG", "note": "[C6G G65U]", "Kd": 6.3}
{"variant": "CCCAACGACUGCCAAGCGAGAUUACGCUUGAGCGCCCCACUGGGGAUGCCCACGGGCGAUUGGGGCACGG", "note": "[G14A A43G]", "Kd": 9.58}
{"variant": "CCCAACGACUGCCGAGCGAUAUUACGCUUGAGCGCCCCACUGAGGGUGCCCACGGGCGAUUGGGGCACGG", "note": "[G20U A46G]", "Kd": 47.1}
{"variant": "CCCAACGACUGCCGAGUGAGAUUACGCUUGAGCGCCCCACGGAGGAUGCCCACGGGCGAUUGGGGCACGG", "note": "[C17U U41G]", "Kd": 5.63}
{"variant": "CCCAACGUCUGCCGAGUGAGAUUACGCUUGAGCGCCCCACUGAGGAUGCCCACGGGCGAUUGGGGCACGG", "note": "[A8U C17U]", "Kd": 5.13}
{"variant": "CCCAACGACUGCCGAGCGAGAUUACGCUUGAGCGCCCCACUGAGGAUGCCCACGGGCGUUUGGGGCACGG", "note": "[A59U]", "Kd": 72.2}
{"variant": "CCCAACGACUGCCGAGCGAGAUGACGCUUGAGCGCACCACUGAGGAUGCCCACGGGCGAUUGGGGCACGG", "note": "[U23G C36A]", "Kd": 8.43}
{"variant": "CCCAACGACUGCCGAGGGAGAUUACGCUUGAGCGCCCCACUGAGGAUGCCCACGGGCGAUUGUGGCACGG", "note": "[C17G G63U]", "Kd": 10.3}
{"variant": "CCCAACGACGGCCGAGCGAGAUUACGCUUGAGCGCCCCACUGAGGAUGCCCACGGGAGAUUGGGGCACGG", "note": "[U10G C57A]", "Kd": 11.8}
{"variant": "CCCAACGACCGCCGAGCGAGAUUACGCUUGAGCGCCCCACUGAGGAUGCCCACGGGUGAUUGGGGCACGG", "note": "[U10C C57U]", "Kd": 4.92}
{"variant": "CCCAACGACUGCCGAGCGUGAUUGCGCUUGAGCGCCCCACUGAGGAUGCCCACGGGCGAUUGGGGCACGG", "note": "[A19U A24G]", "Kd": 5.61}
{"variant": "CCCAACGGCUGCCGUGCGAGAUUACGCUUGAGCGCCCCACUGAGGAUGCCCACGGGCGAUUGGGGCACGG", "note": "[A8G A15U]", "Kd": 5.54}
{"variant": "CCCGACGACUGCCGAGCGAGAUUACGCUUGAGCGCCCCACUGAGGAUGCCCGCGGGCGAUUGGGGCACGG", "note": "[A4G A52G]", "Kd": 4.59}
{"variant": "CCCGACGACUGCCGAGCGAGAUUACGCUUGAGCGCCCCACUGAGGAUGCCCUCGGGCGAUUGGGGCACGG", "note": "[A4G A52U]", "Kd": 18.3}
